Like-named read-outs stand apart in the source and are kept apart here.
Tests used:
[1] = test system: INSR minigene exon 11 splicing in HeLa cells expressing CUG960; type: cell-based, human; conditions: for INSR mis-splicing rescue (in words): HeLa cells, CUG960 + INSR minigene
[2] = test system: TNNT2 minigene exon 5 splicing in HeLa cells expressing CUG960; assay: HeLa cell DM1 splicing assay, TNNT2 minigene co-transfected with CUG960; type: cell-based, human
[3] = test system: INSR minigene exon 11 splicing in HeLa cells without CUG960; assay: Control splicing experiment, INSR minigene in the absence of transfected CUG960; type: cell-based, human; conditions: 80 μM; untreated range ~70% to ~80 %
[4] = test system: CUG: MBNL nuclear foci in HeLa cells transfected with CUG960; assay: Fluorescent microscopy of CUG RNA nuclear foci and MBNL1 localization; type: cell-based, human; conditions: for Effect on ribonuclear foci (in words): 50 μM pentamidine or 80 μM compound 13
Atp2a1 exon 22 splicing = assay: HSALR DM1 mouse model, Atp2a1 splicing in quadriceps muscle; type: in vivo; conditions: HSALR mice, wild type 100 ± 0.2 %, HSALR 28 ± 2 %
Summary of the method: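 Homozygous, gender-matched HSALR transgenic mice aged 10–14 wks received the test compound in 5% glucose solution by daily intraperitoneal injection for 7 d. Controls received 5% glucose injections. Mice were killed 1 d after the last dose and quadriceps was taken. RNA was reverse transcribed, PCR-amplified and run on agarose gels read by fluorimager. Inclusion was scored per individual mouse.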

[5] = Toxicity observed in treated HSALR mice; type: in vivo, mouse; conditions: 10 and 20 mg/kg daily i.p. for 7 d
[6] = Flow cytometry cell viability assay with propidium iodide in the DM1 cell model; conditions: human, HeLa cells, DM1 cell model (transfected)
in vitro = conditions: human

SMILES: N=C(N)c1ccc(OCCCOc2ccccc2)cc1 [Compound 2a]
- INSR mis-splicing rescue (in words) [1]: dose-dependent rescue of mis-splicing through 60 μM

SMILES: N=C(N)c1ccc(OCCCCc2ccccc2)cc1 [Compound 2b]
- INSR mis-splicing rescue (in words) [1]: little rescue was observed by 20 μM

SMILES: N=C(N)c1cccc(OCCCCCCCOc2cccc(C(=N)N)c2)c1 [Compound 4]
- Toxicity observed in the cell splicing assay (in words) [1]: very toxic over the range tested
- INSR mis-splicing rescue (in words) [1]: almost complete dose-dependent mis-splicing rescue at 25 μM

SMILES: N=C(N)c1ccc(-c2ccc(-c3ccc(C(=N)N)cc3)o2)cc1 [Compound 13, furamidine]
- Toxicity observed in the cell splicing assay (in words) ([1]; HeLa DM1 cell model, qualitative): non-toxic over the range of rescue
- Concentration by which full TNNT2 mis-splicing reversal was achieved [2]: ≤ 80 µM
- INSR exon 11 inclusion in the absence of CUG960 [3]: 81± 4%
- Effect on ribonuclear foci (in words) [4]: significant reduction of ribonuclear foci
- Reduction of nuclear foci per cell ([4]; 80 μM, vs transfected controls, n = 121, p < 0.05): 89%
- Atp2a1 exon 22 inclusion (Atp2a1 exon 22 splicing; 10 mg/kg daily i.p. 7 days): 64 ± 4%
- Atp2a1 exon 22 inclusion (Atp2a1 exon 22 splicing; 20 mg/kg daily i.p. 7 days): 83 ± 4%
- Toxicity in mice (in words) [5]: No toxicity was observed over the concentration range tested

SMILES: N=C(N)c1ccc(OCCCCCCCOc2ccc(C(=N)N)cc2)cc1 [Heptamidine, heptamidine]
- IC50 at 18 h [6]: 15 ± 0.46 µM

SMILES: N=C(N)c1ccc(OCCCCCOc2ccc(C(=N)N)cc2)cc1 [Pentamidine, pentamidine, reference compound]
- Effect on ribonuclear foci (in words) [4]: significant reduction of ribonuclear foci
- IC50 at 18 h (in vitro): 64 ± 12 µM
